Assay outcomes (PubChem)
Rows were chosen to be rich in hits. Some 2.3% of all compounds tested hit in one or more screens of this group.
MEKK2 mut-MEK5 – signal of MEK5 binding to mutant human MEKK2 PB1 domain | bead flow cytometry, Alexa488-MEK5 binding to MEKK2 mutant | actives 0.35% (n = 290,000) | AID 1530 | percent response, % at 10 µM; in the data active means percent response above about 24%, passing the limit was not always enough
ABCB1 block – human ABCB1 inhibition, ABCG2 as counter-screen | P08183 | CCRF-Adr cells, JC-1 efflux, flow cytometry | inhibition, % at 6.6 µM | actives 0.067% (n = 190,000); in the data active means inhibition above about 40%;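 further: higher value means more JC-1 retained so stronger ABCB1 efflux block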
MEKK3 PB1 HTS – modulators (inhibitors or enhancers) of MEK5 binding to human MEKK3 PB1 domain; Q99759; bead-based flow cytometry, Alexa488-MEK5 binding to MEKK3; actives lie on both sides; 0 = blocked by unlabeled MEK5, 100 = vehicle; binding response (% of control), % at 10 µM; actives 1.4% (n = 290,000);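 active means binding response more than 3 SD above or below the average of its plate-row segment, actives on both sides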;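 further: Alexa488 bead fluorescence after subtracting the streptavidin-only scavenger bead signal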
MEKK2wt PB1 HTS – raises or lowers MEK5 binding to wildtype human MEKK2 PB1 domain. Q9Y2U5. bead flow cytometry, Alexa488-MEK5 binding to MEKK2 WT; actives lie on both sides. binding response (% of control), % at 10 µM. actives 1.1% (n = 290,000); in the data active means binding response below about 67% or above about 130%
ABCG2 block – human ABCG2 inhibition, ABCB1 as counter-screen; IgMXP3 cells, JC-1 efflux, flow cytometry; inhibition, % at 6.6 µM; actives 0.1% (n = 190,000); AID 1325;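 active means inhibition above 80%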
Target sequence (Q9UNQ0 whole entry, looked up): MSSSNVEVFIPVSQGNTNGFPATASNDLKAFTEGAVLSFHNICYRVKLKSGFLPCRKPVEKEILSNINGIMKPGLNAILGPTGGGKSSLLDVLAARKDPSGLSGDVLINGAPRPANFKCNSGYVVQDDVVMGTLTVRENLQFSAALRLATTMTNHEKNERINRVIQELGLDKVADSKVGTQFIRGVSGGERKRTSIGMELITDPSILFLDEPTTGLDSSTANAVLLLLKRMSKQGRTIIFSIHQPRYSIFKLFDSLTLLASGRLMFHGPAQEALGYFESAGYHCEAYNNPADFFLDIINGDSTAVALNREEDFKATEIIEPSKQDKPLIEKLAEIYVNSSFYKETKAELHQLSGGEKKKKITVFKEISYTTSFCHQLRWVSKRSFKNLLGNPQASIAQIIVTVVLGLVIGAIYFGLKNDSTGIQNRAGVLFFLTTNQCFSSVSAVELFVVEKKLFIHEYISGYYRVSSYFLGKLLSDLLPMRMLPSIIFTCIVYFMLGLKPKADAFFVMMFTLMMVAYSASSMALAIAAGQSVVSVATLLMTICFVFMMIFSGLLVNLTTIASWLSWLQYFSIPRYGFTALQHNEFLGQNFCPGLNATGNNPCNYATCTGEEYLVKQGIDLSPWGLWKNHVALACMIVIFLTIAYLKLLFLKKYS
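Test system: IgMXP3 (ABCG2) plus far-red-tagged CCRF-Adr (ABCB1) cells / Amount: 3 million cells/mL in well / Reagent: JC-1 transporter substrate / Timing: 10 min compound exposure, 25 °C / Signal: flow cytometry, 530 nm JC-1 signal / Read-out: percent efflux inhibition, scaled nicardipine 100% to DMSO 0% / Benchmarks: nicardipine as high control, DMSO as low control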
MEKK2wt confirm – raises or lowers MEK5 binding to wildtype human MEKK2, retest | shares compounds with MEKK3 PB1 HTS | bead flow cytometry, Alexa488-MEK5 binding to MEKK2 WT; actives lie on both sides | binding response (% of control), % at 10 µM | actives 2.4% (n = 5,900) | AID 1892; in the data active means binding response below about 16% or above about 210%; inactive means in between
MEKK2mut confirm – signal of MEK5 binding to mutant human MEKK2, retest. percent response, % at 10 µM. shares compounds with MEKK3 PB1 HTS. actives 2% (n = 5,900). bead flow cytometry, Alexa488-MEK5 binding to MEKK2 mutant; in the data active means percent response mostly above about 71%, no sharp cut-off; inactive means mostly below about 38%;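 further: higher means compound restores mutant binding toward wildtype level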
MEKK3 confirm – MEKK3-MEK5 PB1 inhibition, single concentration confirmation. bead flow cytometry, Alexa488-MEK5 binding to MEKK3; stronger effect = lower value. binding response (% of control), % at 10 µM. shares compounds with MEKK3 PB1 HTS. AID 1894. actives 1.8% (n = 5,900);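 active means binding response below 72% of control, or above a set upper limit, though filed actives all read lower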
Large screens that a line does not name were inactive (follow-up assays come after a bar, where shown); ! = a repeat was not active; [ ] = remark or other dose.

Cc1cc(O)c(C(=O)Nc2cccc(Cl)c2)c(=O)n1C	none (no result: ABCB1 block, ABCG2 block)
COc1ccc(NC(=O)N2CCCC2C(=O)NCc2ccc(C)cc2)cc1 (configuration not stated)	MEKK2 mut-MEK5 62.0, MEKK3 PB1 HTS 73.0[inhibitor] | MEKK2wt confirm inactive | MEKK2mut confirm inactive | MEKK3 confirm inactive
O=C(NCCc1ccncc1)Nc1cccc(Cl)c1	none
Cc1ccc(S(=O)(=O)N2CCOCC2)cc1NC(=O)CSc1nnc2cc(C)c3ccccc3n12	MEKK3 PB1 HTS 141 | MEKK2wt confirm inactive | MEKK2mut confirm inactive | MEKK3 confirm inactive
O=C(NCCc1ccccc1)C1CCC(=O)N1C1CCCC1 (configuration not stated)	none (no result: ABCB1 block, ABCG2 block)
CCOC(=O)c1cccc(NC(=O)COc2ccc([N+](=O)[O-])cc2)c1	none
Cc1ccc(S(=O)(=O)Nc2ccc3c(c2)OCCO3)c(C)c1NS(C)(=O)=O	none (no result: ABCB1 block, ABCG2 block)
Cc1cc2nnc(SCC(=O)Nc3cc(S(=O)(=O)N4CCOCC4)ccc3Cl)n2c2ccccc12	none
Cc1ccccc1C1=N/C(=C/c2cccs2)C(=O)O1	none
COc1cccc(CN2CCN(S(=O)(=O)c3ccc(Cl)s3)CC2)c1	none (no result: ABCB1 block, ABCG2 block)
Cc1cc(Br)ccc1-n1[nH]c(C)c(C=Nc2cccc3nsnc23)c1=O	MEKK2wt PB1 HTS 41.0[inhibitor] | MEKK2wt confirm inactive | MEKK2mut confirm inactive | MEKK3 confirm inactive
CC(C)c1c(C(=O)N/N=C/c2ccccc2OCc2c(F)cccc2Cl)nnn1-c1nonc1N	none (no result: ABCB1 block, ABCG2 block)
COc1ccc(-c2cc(=O)c3c(OC)c(OC)c(OC)c(OC)c3o2)cc1OC	MEKK3 PB1 HTS 68![inhibitor] | MEKK2wt confirm inactive | MEKK2mut confirm inactive | MEKK3 confirm inactive
O=C(CCSCc1cccc(Cl)c1)NCCc1ccc(Cl)cc1	none
CCc1ccccc1NC(=O)Cn1nnc(C(=O)NCc2cccc(OC)c2)c1N	none (no result: ABCB1 block, ABCG2 block)
COc1ccc(-c2nsc3c(SCc4ccccc4)ncnc23)cc1	MEKK3 PB1 HTS 144 | MEKK2wt confirm inactive | MEKK2mut confirm inactive | MEKK3 confirm inactive
COC(=O)C(NC(=O)CCC(=O)N[C@@H](C(=O)OC)c1ccccc1)c1ccccc1 (some centres not stated)	none (no result: ABCB1 block, ABCG2 block)
CCOC(=O)CNC(=O)COc1coc(CN2CCN(c3ccccc3F)CC2)cc1=O	none (no result: ABCB1 block, ABCG2 block)
O=C(CSc1ccccc1)NCCSCc1ccccc1	MEKK3 PB1 HTS 140 | MEKK2wt confirm inactive | MEKK2mut confirm inactive | MEKK3 confirm inactive
O=C(NCCc1c[nH]c2ccccc12)c1cncc(Br)c1	none
CCCCCC(=O)Nc1cccc(C2=NOC3(C2)C[C@H](C(N)=O)N(C(=O)COc2ccc(Cl)cc2)C3)c1 (some centres not stated)	MEKK3 PB1 HTS 3.0[inhibitor], MEKK2wt PB1 HTS 6.0[inhibitor] (no result: ABCB1 block, ABCG2 block) | MEKK2wt confirm inactive | MEKK2mut confirm inactive | MEKK3 confirm inactive
CCCNC(=O)CSc1nc2ccccc2c(=O)n1CCC	MEKK3 PB1 HTS 128 | MEKK2wt confirm inactive | MEKK2mut confirm inactive | MEKK3 confirm inactive
CCn1cc(S(=O)(=O)NC(C)c2cc(OC)ccc2OC)cn1 (configuration not stated)	none (no result: ABCB1 block, ABCG2 block)
CCOC(=O)/C=C/c1nc(C(=O)OCC)c(C)c(=O)[nH]1	MEKK3 PB1 HTS 75.0[inhibitor] (no result: ABCB1 block, ABCG2 block) | MEKK2wt confirm inactive | MEKK2mut confirm inactive | MEKK3 confirm inactive
COc1ccccc1N(C(=O)c1ccco1)C(C(=O)NC1CCCC1)c1ccncc1 (configuration not stated)	none (no result: ABCB1 block, ABCG2 block)
CCO/N=C(/c1nonc1N)N1CCN(c2ccc([N+](=O)[O-])cc2)CC1	MEKK3 PB1 HTS 129 | MEKK2wt confirm inactive | MEKK2mut confirm inactive | MEKK3 confirm inactive
C#CCOCCOCCOCCNc1nc(N2CCN(C(=O)[C@H]([C@@H](C)CC)n3cc([C@@H](N)CC(C)C)nn3)CC2)nc(N2CCN(C(=O)[C@H](Cc3cc4ccccc4[nH]3)n3cc([C@@H](N)C(C)CC)nn3)CC2)n1 (some centres not stated)	MEKK2 mut-MEK5 37, MEKK2wt PB1 HTS 184 (no result: ABCB1 block, ABCG2 block) | MEKK2wt confirm 227 | MEKK2mut confirm 90 | MEKK3 confirm inactive
COc1ccc(S(=O)(=O)N2CCN(C(=O)c3ccc(C)o3)CC2)cc1	none (no result: ABCB1 block, ABCG2 block)
CCOC(=O)C1=C(CC)Nc2ccccc2N=C1NC(=O)Nc1ccc(Cl)c(Cl)c1	MEKK2wt PB1 HTS 145.0 | MEKK2wt confirm inactive | MEKK2mut confirm inactive | MEKK3 confirm inactive
Cn1nc(-c2ccc(Cl)cc2)c2cc(C(=O)NCCCN3CCOCC3)sc21	MEKK2wt PB1 HTS 154 | MEKK2wt confirm inactive | MEKK2mut confirm inactive | MEKK3 confirm inactive
O=C(NCc1ccccc1)N1CCC(Cc2ccccc2)CC1	none (no result: ABCB1 block, ABCG2 block)
Cc1ccc(O)c(O)c1	none (no result: ABCB1 block, ABCG2 block)
CCOC(=O)CC(NC(=O)c1cc2cccc(OC)c2oc1=O)c1cccc([N+](=O)[O-])c1 (configuration not stated)	MEKK3 PB1 HTS 135.0 | MEKK2wt confirm inactive | MEKK2mut confirm inactive | MEKK3 confirm inactive
O=C(NCc1ccccc1C(F)(F)F)C1CC(c2ccc(C(F)(F)F)cc2)=NO1 (configuration not stated)	MEKK3 PB1 HTS 81[inhibitor] (no result: ABCB1 block, ABCG2 block) | MEKK2wt confirm inactive | MEKK2mut confirm inactive | MEKK3 confirm inactive
CCOc1ccccc1C1CC(c2cccs2)=NN1S(C)(=O)=O (configuration not stated)	MEKK3 PB1 HTS 2.0[inhibitor] | MEKK2wt confirm inactive | MEKK2mut confirm inactive | MEKK3 confirm inactive
COc1cc(-c2nnn(CC(=O)NC3CCS(=O)(=O)C3)n2)ccc1OCc1ccccc1 (configuration not stated)	MEKK3 PB1 HTS 0.0[inhibitor], MEKK2wt PB1 HTS 0.0[inhibitor] | MEKK2wt confirm inactive | MEKK2mut confirm inactive | MEKK3 confirm inactive
COc1cc(OC)c(C2N(c3ccc(Cl)c(Cl)c3)C(=O)C3CCCN32)cc1OC (configuration not stated)	none
CCOc1ccc(C(=O)NCC(=O)N2CCCC2)cc1	none (no result: ABCB1 block, ABCG2 block)
C#CCOCCOCCOCCNc1nc(N2CCN(C(=O)C(Cc3ccc(O)cc3)n3cc(C(N)CC(C)C)nn3)CC2)nc(N2CCN(C(=O)C(Cc3cc4ccccc4[nH]3)n3cc(C(N)C(C)CC)nn3)CC2)n1 (configuration not stated)	MEKK2 mut-MEK5 118, MEKK2wt PB1 HTS 239 | MEKK2wt confirm 237 | MEKK2mut confirm 89 | MEKK3 confirm inactive
COc1ccc(/C=N/NC(=O)c2ccc(O)cc2)cc1CN1CCCc2ccccc21	MEKK2wt PB1 HTS 44.0[inhibitor] | MEKK2wt confirm inactive | MEKK2mut confirm inactive | MEKK3 confirm inactive
COCCn1c(SCC(=O)NCc2ccccc2)nc2ccccc21	none (no result: ABCB1 block, ABCG2 block)
COc1ccccc1NC(=O)c1cnc(SC)nc1	none (no result: ABCB1 block, ABCG2 block)
Cc1ccc(SCC(=O)NCCSCc2ccccc2)cc1	none
